Measurements taken from ChEMBL document CHEMBL3085685, “In vitro and in vivo antileishmanial and trypanocidal studies of new N-benzene- and N-naphthalenesulfonamide derivatives” (J Med Chem, 2013).
Active and inactive are the calls of the source. The rule behind the calls is not given here.

Columns and labels:
[1] = test system: Trypanosoma cruzi; test: Trypanocidal activity against bloodstream trypomastigote stage of Trypanosoma cruzi Y infected in BALB/c mouse assessed as reduction of survival rate at 10 mg/kg/day, ip qd administered for 5 days measured daily until day 30 post-infection; format: functional, organism-based
In short: (§1)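 Female BALB/c mice (20–24 g) infected ip with 10^4 Y-strain bloodstream trypomastigotes; only parasitemic animals used. Compounds dissolved in DMSO, freshly diluted in propylene glycol, given ip at 10 mg/kg/day for 5 days from 5 dpi, with an untreated group. Parasitemia counted by Pizzi–Brener in 5 μL tail blood at 5, 8, 10 dpi; mortality checked daily to 30 dpi.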

[2] = test system: Trypanosoma cruzi; test: Trypanocidal activity against bloodstream trypomastigote stage of Trypanosoma cruzi Y infected in BALB/c mouse assessed as reduction of parasitemia at 10 mg/kg/day, ip qd administered for 5 days measured on day 10 post-infection by microscopic analysis relative to control; format: functional; design: scale not given: the % may be the effect or the level left; conditions: route intraperitoneal; in short: as §1
[3] = test system: Trypanosoma cruzi; test: Trypanocidal activity against bloodstream trypomastigote stage of Trypanosoma cruzi Y infected in BALB/c mouse assessed as reduction of parasitemia at 10 mg/kg/day, ip qd administered for 3 days measured on day 8 post-infection by microscopic analysis relative to control; format: functional; design: scale not given: the % may be the effect or the level left; conditions: route intraperitoneal; in short: as §1
[4] = test system: Leishmania amazonensis; test: Leishmanicidal activity against intracellular amastigote stage of Leishmania amazonensis MHOM/Br/79/Maria infected in mouse J774 cells assessed as reduction of parasite load after 48 hrs by resazurin dye-based fluorometric analysis; format: functional, organism-based
In short: (§2)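 J774 macrophages (5 × 10^4/well) infected with stationary promastigotes at 1:10, 24 h at 33 °C then 24 h at 37 °C, 5% CO2, and washed free of promastigotes. Then 2-fold serial dilutions in triplicate for 48 h at 37 °C. Cells lysed with RPMI with 0.048% HEPES and 0.006% SDS, transformed in Schneider's 3 days at 26 °C, resazurin 3 h, fluorescence 535/590 nm.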

[5] = test system: Leishmania infantum; test: Leishmanicidal activity against intracellular amastigote stage of Leishmania infantum MCAN/ES/96/BCN150 infected in mouse J774 cells assessed as reduction of parasite load after 48 hrs by resazurin dye-based fluorometric analysis; format: functional, organism-based; in short: as §2
[6] = Selectivity index, ratio of CC50 for mouse NCTC-929 cells to IC50 for extracellular epimastigote stage of Trypanosoma cruzi CL-B5; format: functional
[7] = Cytotoxicity against mouse NCTC-929 cells assessed as reduction of cell viability after 24 hrs by resazurin dye-based […]
In short: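 NCTC clone 929 fibroblasts in DMEM with 10% FBS and 2 mM L-glutamine, plated at 3 × 10^4 cells/well and grown overnight at 37 °C, 5% CO2. Compounds in fresh medium for 24 h, then 2 mM resazurin solution added for 3 h. Absorbance read at 570 and 595 nm; CC50 taken as 50% viability loss versus untreated cells, by probit analysis.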

[8] = Cytotoxicity against mouse J774 cells assessed as reduction of cell viability after 24 hrs by resazurin dye-based fluorometric analysis
In short: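 J774 macrophages in RPMI 1640 with 10% heat-inactivated FBS, seeded at 5 × 10^4 cells/well and attached 24 h at 37 °C, 5% CO2. Medium swapped for drug dilutions for 24 h. Then 2.5 mM resazurin stock added for 3 h, fluorescence read at 535 nm excitation / 590 nm emission. Triplicate; CC50 from probit analysis.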

[9] = test system: Leishmania amazonensis; test: Leishmanicidal activity against extracellular promastigote stage of Leishmania amazonensis MHOM/Br/79/Maria assessed as reduction of parasite load after 48 hrs by resazurin dye-based fluorometric analysis; format: functional, organism-based
In short: (§3)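 Log-phase promastigotes cultured in Schneider's medium with 20% heat-inactivated FBS at 26 °C, 2.5 × 10^5 per well. DMSO-dissolved compounds added as 2-fold serial dilutions, final DMSO ≤0.2% (v/v), 48 h at 26 °C. Growth read by 2.5 mM resazurin stock, fluorescence 535/590 nm. Triplicate; IC50 by probit analysis.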

[10] = test system: Leishmania guyanensis; test: Leishmanicidal activity against extracellular promastigote stage of Leishmania guyanensis 141/93 assessed as reduction of parasite load after 48 hrs by resazurin dye-based fluorometric analysis; format: functional, organism-based; conditions: Leishmania guyanensis, 141/93, 48 h; read-out: IC50; in short: as §3
[11] = test system: Leishmania braziliensis; test: Leishmanicidal activity against extracellular promastigote stage of Leishmania braziliensis 2903 assessed as reduction of parasite load after 48 hrs by resazurin dye-based fluorometric analysis; format: functional, organism-based; conditions: Leishmania braziliensis, 2903, 48 h; read-out: IC50; in short: as §3
[12] = test system: Leishmania infantum; test: Leishmanicidal activity against extracellular promastigote stage of Leishmania infantum MCAN/ES/96/BCN150 assessed as reduction of parasite load after 48 hrs by resazurin dye-based fluorometric analysis; format: functional, organism-based; conditions: Leishmania infantum, MCAN/ES/96/BCN150, 48 h; read-out: IC50; in short: as §3
[13] = test system: Trypanosoma cruzi; test: Trypanocidal activity against extracellular epimastigote stage of Trypanosoma cruzi CL-B5 assessed as reduction of parasite load after 72 hrs by CPRG-based colorimetric analysis
[14] = test system: Trypanosoma cruzi; test: Trypanocidal activity against intracellular amastigote stage of Trypanosoma cruzi CL-B5 infected in mouse NCTC-929 cells assessed as reduction of parasite load after 7 days by CPRG-based colorimetric analysis
[15] = test system: Leishmania infantum; test: Antileishmanial activity against promastigote stage of Leishmania infantum assessed as alteration in nuclear DNA at IC50 after 48 hrs by propidium iodide staining-based confocal laser scanning microscopic analysis; format: functional, organism-based
[16] = test system: Leishmania infantum; test: Antileishmanial activity against promastigote stage of Leishmania infantum assessed as alteration in kinetoplast DNA at IC50 after 48 hrs by propidium iodide staining-based confocal laser scanning microscopic analysis; format: functional, organism-based
[17] = test system: Leishmania infantum; test: Binding affinity to beta-tubulin in promastigote stage of Leishmania infantum assessed as structure disorganization at IC50 after 48 hrs by confocal laser scanning microscopic analysis
[18] = test system: Mus musculus; test: Toxicity in BALB/c mouse infected with promastigote stage of Leishmania infantum MCAN/ES/96/BCN150 assessed as hair loss at 10 mg/kg, ip qd administered for 5 days; format: organism-based; design: dose 10 mg/kg, route intraperitoneal; conditions: in vivo, 120 h
In short: (§4)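 BALB/c mice infected intracardially under pentobarbital anaesthesia with 10^7 stationary L. infantum BCN150 promastigotes. From day 21 post-infection, dosed ip once daily for 5 days in 0.1 mL propylene glycol, with an untreated control group. Killed 7 days later; spleen and liver burdens by limiting dilution and expressed as % reduction versus controls.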

[19] = test system: Mus musculus; test: Toxicity in BALB/c mouse infected with promastigote stage of Leishmania infantum MCAN/ES/96/BCN150 assessed as gross weight loss at 10 mg/kg, ip qd administered for 5 days; format: organism-based; design: dose 10 mg/kg, route intraperitoneal; conditions: in vivo, 120 h; in short: as §4
[20] = test system: Leishmania infantum; test: Leishmanicidal activity against promastigote stage of Leishmania infantum MCAN/ES/96/BCN150 infected in BALB/c mouse assessed as reduction of parasite burden in liver at 10 mg/kg, ip qd administered for 5 days measured after 7 days by limiting dilution assay relative to untreated control; format: functional; design: scale not given: the % may be the effect or the level left; conditions: route intraperitoneal; in short: as §4
[21] = test system: Leishmania infantum; test: Leishmanicidal activity against promastigote stage of Leishmania infantum MCAN/ES/96/BCN150 infected in BALB/c mouse assessed as reduction of parasite burden in liver at 5 mg/kg, ip qd administered for 5 days measured after 7 days by limiting dilution assay relative to untreated control; format: functional; design: scale not given: the % may be the effect or the level left; in short: as §4
[22] = test system: Leishmania infantum; test: Leishmanicidal activity against promastigote stage of Leishmania infantum MCAN/ES/96/BCN150 infected in BALB/c mouse assessed as reduction of parasite burden in spleen at 10 mg/kg, ip qd administered for 5 days measured after 7 days by limiting dilution assay relative to untreated control; format: functional; design: scale not given: the % may be the effect or the level left; conditions: route intraperitoneal; in short: as §4
[23] = test system: Leishmania infantum; test: Leishmanicidal activity against promastigote stage of Leishmania infantum MCAN/ES/96/BCN150 infected in BALB/c mouse assessed as reduction of parasite burden in spleen at 5 mg/kg, ip qd administered for 5 days measured after 7 days by limiting dilution assay relative to untreated control; format: functional; design: scale not given: the % may be the effect or the level left; conditions: route intraperitoneal; in short: as §4
[24] = Selectivity index, ratio of CC50 for mouse J774 cells to IC50 for extracellular promastigote stage of Leishmania guyanensis 141/93; format: functional
[25] = Selectivity index, ratio of CC50 for mouse J774 cells to IC50 for extracellular promastigote stage of Leishmania infantum MCAN/ES/96/BCN150; format: functional
[26] = test system: Leishmania infantum; test: Antileishmanial activity against promastigote stage of Leishmania infantum assessed as induction of apoptosis at IC50 after 48 hrs by propidium iodide staining-based confocal laser scanning microscopic analysis; format: functional, organism-based
[27] = test system: Leishmania infantum; test: Antileishmanial activity against promastigote stage of Leishmania infantum assessed as disappearance of kinetoplast DNA at IC50 after 48 hrs by propidium iodide staining-based confocal laser scanning microscopic analysis; format: functional, organism-based
[28] = test system: Leishmania infantum; test: Binding affinity to beta-tubulin in promastigote stage of Leishmania infantum assessed as structure disorganization at IC50 after 24 to 48 hrs by confocal laser scanning microscopic analysis
[29] = test system: Mus musculus; test: Toxicity in BALB/c mouse infected with promastigote stage of Leishmania infantum MCAN/ES/96/BCN150 assessed as appearance of hyperactivity with local skin irritation at 5 mg/kg, ip qd administered for 5 days; format: organism-based; design: dose 5 mg/kg, route intraperitoneal; conditions: in vivo, 120 h; in short: as §4
[30] = Selectivity index, ratio of CC50 for mouse J774 cells to IC50 for extracellular promastigote stage of Leishmania amazonensis MHOM/Br/79/Maria; format: functional
[31] = Leishmania amazonensis, MHOM/Br/79/Maria, 48 h, read-out: IC50
[32] = Trypanosoma cruzi, CL-B5, 72 h, read-out: IC50
[33] = Trypanosoma cruzi, CL-B5, NCTC-929, 168 h, read-out: IC50
[34] = Leishmania amazonensis, MHOM/Br/79/Maria, J774, 48 h, read-out: IC50
[35] = Leishmania infantum, MCAN/ES/96/BCN150, J774, 48 h, read-out: IC50

Row | Compound | Activity [1] | Activity [2] [%] | Activity [3] [%] | IC50 ([4]; j774) | IC50 ([5]; j774) | Ratio CC50/IC50 [6] | CC50 at 24 h [7] [µM] | CC50 at 24 h [8] [µM] | IC50 [9, 31] [µM] | IC50 [10] [µM] | IC50 [11] [µM] | IC50 [12] [µM] | IC50 [13, 32] [µM] | IC50 [14, 33] [µM] | Activity [23] [%] | IC50 [4, 34] [µM] | IC50 [5, 35] [µM] | Ratio CC50/IC50 [25] | IC50 [13] | IC50 ([14]; nctc-929) | further results
1 | O=S(=O)(Nc1ccc2cn[nH]c2c1)c1ccc(F)cc1 | inactive | 44 | -50 | Not Active | Not Active | >196.9 | 223 | ≥ 300 | 108 | 96.3 | 88.8 | 94.8 | 1.3 | 28.5 |  |  |  |  |  |  | 
2 | O=[N+]([O-])c1ccc(S(=O)(=O)Nc2cnccn2)cc1 | inactive | 57 | 14 | Not Active | Not Active | >4.7 | 317 | ≥ 300 |  | 84.2 | 61.5 |  | 76.1 | 224 |  |  |  |  |  |  | IC50 [9]: Not Active
3 | O=S(=O)(Nc1ccc2[nH]ncc2c1)c1ccccc1 |  |  |  |  |  |  |  | ≥ 300 | 38.7 | 47.9 | 40.3 | 37.3 |  |  | 55.5 | 30.8 | 83.2 | > 6.9 | Not Active | Not Active | Activity [15]: inactive; Activity [16]: inactive; Activity [17]: Active; Activity [18]: Non-toxic; Activity [19]: Non-toxic; Activity [20]: 97.57%; Activity ([21]; route intraperitoneal): 78.9%; Activity [22]: 96.34%; Ratio CC50/IC50 [24]: >5.3
4 | O=S(=O)(Nc1ccc2c[nH]nc2c1)c1ccc(Cl)cc1 | inactive | 14 | -10 | Not Active | Not Active | >9.9 | 211 | ≥ 300 | 59.1 | 46.1 | 35.6 | 43.5 | 25.9 | 12.3 |  |  |  |  |  |  | 
5 | CC1CCCN(S(=O)(=O)c2cccc3ccccc23)C1 (stereo not drawn) |  |  |  |  |  |  |  | ≥ 300 | 24.6 | 7.2 | 9.9 | 6.7 |  |  | 80.17 | 18 | 7.1 | > 38.2 | Not Active | Not Active | Activity [26]: Active; Activity [27]: Active; Activity [28]: Active; Activity [29]: Toxic; Activity [21]: inactive; Ratio CC50/IC50 [30]: >10.4
